Laboratory results from ChEMBL document CHEMBL3399994, “Improving both aqueous solubility and anti-cancer activity by assessing progressive lead optimization libraries” (Bioorg Med Chem Lett, 2015).
≈ marks a conversion by molar mass, not a printed value.

What was measured:
[1] = Cytotoxicity against human NHFB cells assessed as cell viability at 10 uM after 48 hrs by SRB assay; assay type: cell-based; settings: read-out: Activity
Outline: (§1)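 Single-concentration screen at 10 µM in normal human fibroblasts, NSCLC H460 cells and their drug-resistant H460_TaxR variant. Viability was read out by sulforhodamine B (SRB) staining and expressed relative to DMSO-treated cells, set as 100%.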

[2] = Cytotoxicity against human H460 cells assessed as cell viability at 10 uM after 48 hrs by SRB assay; assay type: functional; settings: NCI-H460, 48 h, read-out: Activity; outline: as §1
[3] = Solubility in pH 7.4 buffer after 18 hrs by UV spectroscopy based microSol assay; assay type: physicochemical; settings: for solubility at 18 h: pH 7.4 buffer, pH 7.4; for solubility: buffer, pH 7.4, 18 h
[4] = Cytotoxicity against human H460/TaxR cells assessed as cell viability at 10 uM after 48 hrs by SRB assay; assay type: functional; settings: read-out: Activity; outline: as §1
[5] = Cytotoxicity against human NHFB cells after 48 hrs by SRB assay; assay type: cell-based
[6] = Cytotoxicity against human H460 cells after 48 hrs by SRB assay; assay type: functional, cell-based; settings: NCI-H460, 48 h
[7] = Cytotoxicity against human H460/TaxR cells after 48 hrs by SRB assay; assay type: functional, cell-based

| SMILES | solubility at 18 h [3] [µg/mL] | solubility [3] [µg/mL] | viability at 48 h, 10 µM [1] [%] | viability at 10 µM [2] [%] | viability at 10 µM [4] [%] | EC50 [5] [µM] | EC50 [6] [µM] | EC50 [7] [µM] |
| --- | --- | --- | --- | --- | --- | --- | --- | --- |
| CCN(CC)c1ccc(/C=C2/SC(Nc3ccc(Oc4ccccc4)cc3)=NC2=O)cc1 |  |  | > 100 | > 100 | 64.6 |  |  |  |
| O=C1N=C(Nc2ccc(Oc3ccccc3)cc2)S/C1=C/c1ccc(N2CCOCC2)cc1 | 0.1 (≈ 0.219 µM) |  | 98 | 72.6 | 46.8 |  |  |  |
| Cc1ccccc1/N=C1\NC(=O)/C(=C\c2ccc(N(C)C)cc2)S1 | 0.27 (≈ 0.8 µM) |  | 86.5 | 17.6 | 41 |  |  |  |
| CN(C)c1ccc(/C=C2/SC(Nc3ccc(Oc4ccccc4)cc3)=NC2=O)cc1 | 0.01 (≈ 0.0241 µM) |  | 100 | > 100 | 88.2 |  |  |  |
| CCN(CC)c1ccc(/C=C2/SC(Nc3ccccc3)=NC2=O)cc1 |  | 0.1 (≈ 0.285 µM) | 96.9 | 19.5 | 30.1 | > 100 | 6.9 | 9.9 |
| CCCSc1ccc2nc(NC(=O)OC)[nH]c2c1 [ALBENDAZOLE] | 2.3 (≈ 8.67 µM) |  |  |  |  |  |  |  |
| CN1CCN(c2ccc(/C=C3/SC(N(C)c4ccccc4)=NC3=O)cc2)CC1 |  | 18.91 (≈ 48.2 µM) |  |  |  | > 100 | > 100 | > 100 |
| CN(C)c1ccc(/C=C2/SC(N(C)c3ccccc3)=NC2=O)cc1 |  | 0.5 (≈ 1.48 µM) |  |  |  | > 100 | 0.08 | 0.16 |
| CCN(CC)c1ccc(/C=C2/SC(Nc3ccccc3Cl)=NC2=O)cc1 | 0.01 (≈ 0.0259 µM) |  | 85 | 25.1 | 29.5 |  |  |  |
| CN1CCN(c2ccc(/C=C3/SC(N(c4ccccc4)c4ccccc4)=NC3=O)cc2)CC1 |  | 0.11 (≈ 0.242 µM) |  |  |  | > 100 | > 100 | > 100 |
| CN(C)c1ccc(/C=C2/SC(N(c3ccccc3)c3ccccc3)=NC2=O)cc1 |  |  |  |  |  | > 100 | > 100 | > 100 |
| CCN(CC)c1ccc(/C=C2/SC(N(c3ccccc3)c3ccccc3)=NC2=O)cc1 |  | 0.01 (≈ 0.0234 µM) |  |  |  | > 100 | > 100 | > 100 |
| O=C1N=C(N(c2ccccc2)c2ccccc2)S/C1=C/c1ccc(N2CCOCC2)cc1 |  | 0.01 (≈ 0.0226 µM) |  |  |  | > 100 | > 100 | > 100 |
| CN(C1=NC(=O)/C(=C\c2ccc(N3CCOCC3)cc2)S1)c1ccccc1 |  | 5.06 (≈ 13.3 µM) |  |  |  | > 100 | 8.9 | 2.9 |
| CN(C)c1ccc(/C=C2/SC(=Nc3ccccc3)NC2=O)cc1 |  | 0.1 (≈ 0.309 µM) | 68.3 | 19.8 | 29.4 | > 100 | 0.72 | 0.98 |
| CCN(CC)c1ccc(/C=C2/SC(N(C)c3ccccc3)=NC2=O)cc1 |  | 0.01 (≈ 0.0274 µM) |  |  |  | > 100 | 0.28 | 0.43 |
| CN1CCN(c2ccc(/C=C3/SC(Nc4ccc(Oc5ccccc5)cc4)=NC3=O)cc2)CC1 | 0.1 (≈ 0.212 µM) |  | 90.9 | 46.7 | 49.8 |  |  |  |
| CCN(CC)c1ccc(/C=C2/SC(Nc3ccc(O)cc3)=NC2=O)cc1 |  |  | 93.7 | 94.3 | 48.2 |  |  |  |
| CN(C)c1ccc(/C=C2/SC(=Nc3ccccc3Cl)NC2=O)cc1 | 0.02 (≈ 0.0559 µM) |  | > 100 | 8.82 | 39.3 |  |  |  |
| NC(=O)N1c2ccccc2C=Cc2ccccc21 [CARBAMAZEPINE] |  | 22 (≈ 93.1 µM) |  |  |  |  |  |  |
| CN(C)c1ccc(/C=C2/SC(=Nc3ccc(O)cc3)NC2=O)cc1 | 0.01 (≈ 0.0295 µM) |  | 96.5 | 94.4 | 47.9 |  |  |  |
| O=C1N=C(Nc2ccc(O)cc2)S/C1=C/c1ccc(N2CCOCC2)cc1 | 0.19 (≈ 0.498 µM) |  | 92.8 | 88.9 | > 100 |  |  |  |
| CNC(=C[N+](=O)[O-])NCCSCc1ccc(CN(C)C)o1 [RANITIDINE] |  | 33.7 (≈ 107 µM) |  |  |  |  |  |  |

Now from value to compound, other results behind:

| solubility at 18 h [3] [µg/mL] | solubility [3] [µg/mL] | SMILES | viability at 48 h, 10 µM [1] [%] | viability at 10 µM [2] [%] | viability at 10 µM [4] [%] | EC50 [5] [µM] | EC50 [6] [µM] | EC50 [7] [µM] |
| --- | --- | --- | --- | --- | --- | --- | --- | --- |
| 3.83 (≈ 10.1 µM) |  | Cc1ccccc1NC1=NC(=O)/C(=C\c2ccc(N3CCNCC3)cc2)S1 | 62.8 | 65.1 | 50.1 |  |  |  |
| 0.01 (≈ 0.0253 µM) |  | CN1CCN(c2ccc(/C=C3/SC(Nc4ccc(O)cc4)=NC3=O)cc2)CC1 | 94.3 | > 100 | > 100 |  |  |  |
| 0.14 (≈ 0.351 µM) |  | O=C1N=C(Nc2ccccc2Cl)S/C1=C/c1ccc(N2CCNCC2)cc1 | 99.3 | 98.1 | 77.4 |  |  |  |
| 0.2 (≈ 0.547 µM) |  | CCN(CC)c1ccc(/C=C2/SC(Nc3ccccc3C)=NC2=O)cc1 | 80.6 | 8.3 | 24.6 |  |  |  |
|  | 0.1 (≈ 0.274 µM) | O=C1N=C(Nc2ccccc2)S/C1=C/c1ccc(N2CCOCC2)cc1 | 97.4 | 96.1 | 77.5 | > 100 | > 100 | > 100 |
|  | 1.68 (≈ 4.61 µM) | O=C1N=C(Nc2ccccc2)S/C1=C/c1ccc(N2CCNCC2)cc1 | 97 | > 100 | 89.3 | > 100 | > 100 | > 100 |
|  | 0.35 (≈ 0.925 µM) | CN1CCN(c2ccc(/C=C3/SC(Nc4ccccc4)=NC3=O)cc2)CC1 | 93.8 | 13.9 | 11.3 | 6.4 | 1.4 | 2.5 |
|  | 0.15 (≈ 0.34 µM) | O=C1N=C(N(c2ccccc2)c2ccccc2)S/C1=C/c1ccc(N2CCNCC2)cc1 |  |  |  | > 100 | > 100 | > 100 |
| 0.05 (≈ 0.125 µM) |  | O=C1N=C(Nc2ccccc2Cl)S/C1=C/c1ccc(N2CCOCC2)cc1 | 94.2 | 48.2 | 41.4 |  |  |  |
| 0.78 (≈ 2.06 µM) |  | Cc1ccccc1NC1=NC(=O)/C(=C\c2ccc(N3CCOCC3)cc2)S1 | 80.8 | 43.8 | 70.2 |  |  |  |
| 13.9 (≈ 36.5 µM) |  | O=C1N=C(Nc2ccc(O)cc2)S/C1=C/c1ccc(N2CCNCC2)cc1 | 98.9 | 83.9 | 85.5 |  |  |  |
|  | 3.89 (≈ 10.3 µM) | CN(C1=NC(=O)/C(=C\c2ccc(N3CCNCC3)cc2)S1)c1ccccc1 |  |  |  | > 100 | > 100 | > 100 |
| 0.1 (≈ 0.219 µM) |  | O=C1N=C(Nc2ccc(Oc3ccccc3)cc2)S/C1=C/c1ccc(N2CCNCC2)cc1 | 82.9 | 49.3 | 45.4 |  |  |  |
| 0.89 (≈ 2.27 µM) |  | Cc1ccccc1NC1=NC(=O)/C(=C\c2ccc(N3CCN(C)CC3)cc2)S1 | 80.2 | 88.6 | 34.3 |  |  |  |
| 0.43 (≈ 1.04 µM) |  | CN1CCN(c2ccc(/C=C3/SC(Nc4ccccc4Cl)=NC3=O)cc2)CC1 | 96 | 98.2 | 52.7 |  |  |  |
